Results from PMC9245008 (ACS chemical biology, 2022).

Columns and labels:
IRAK4 = target: T1, IRAK4 (Homo sapiens, UniProt Q9NWZ3); assay: Potency of takinib analogues against IRAK4; type: biochemical
T1 sequence (Q9NWZ3 1-460): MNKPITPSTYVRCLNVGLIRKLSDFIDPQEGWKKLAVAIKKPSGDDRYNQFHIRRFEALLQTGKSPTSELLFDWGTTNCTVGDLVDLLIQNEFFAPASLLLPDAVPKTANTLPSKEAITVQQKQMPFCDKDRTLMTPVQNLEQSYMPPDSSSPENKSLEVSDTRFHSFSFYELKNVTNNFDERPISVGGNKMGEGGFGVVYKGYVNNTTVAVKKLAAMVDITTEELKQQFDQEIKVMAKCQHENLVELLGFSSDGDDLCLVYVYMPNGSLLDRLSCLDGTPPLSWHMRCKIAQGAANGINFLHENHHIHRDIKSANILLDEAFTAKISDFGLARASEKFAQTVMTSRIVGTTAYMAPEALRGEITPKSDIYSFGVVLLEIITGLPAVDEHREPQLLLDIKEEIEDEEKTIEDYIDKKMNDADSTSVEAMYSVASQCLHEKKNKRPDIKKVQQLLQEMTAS

TAK1 [1] = target: T2, TAK1 (Homo sapiens, UniProt O43318); assay: MRC Dundee kinase panel screen at 10 μM; type: biochemical
T2 sequence (O43318 with tags, fused parts or gaps limits assumed): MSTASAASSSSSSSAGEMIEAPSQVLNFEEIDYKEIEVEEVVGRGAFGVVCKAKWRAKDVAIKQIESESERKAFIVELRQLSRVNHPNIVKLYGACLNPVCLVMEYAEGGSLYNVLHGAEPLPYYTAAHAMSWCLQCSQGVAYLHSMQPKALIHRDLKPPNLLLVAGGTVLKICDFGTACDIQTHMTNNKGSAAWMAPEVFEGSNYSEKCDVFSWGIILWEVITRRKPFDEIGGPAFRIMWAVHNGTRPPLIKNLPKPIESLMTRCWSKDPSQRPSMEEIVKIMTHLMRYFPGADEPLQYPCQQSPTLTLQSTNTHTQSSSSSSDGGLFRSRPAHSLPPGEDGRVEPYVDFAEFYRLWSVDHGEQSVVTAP

MAP4K5 = MAP4K5 (Homo sapiens, UniProt Q9Y4K4); assay: MRC Dundee kinase panel screen at 10 μM; type: biochemical
CK1γ2 = CK1γ2 (Homo sapiens, UniProt P78368); assay: MRC Dundee kinase panel screen at 10 μM; type: biochemical
ULK2 = target: T3, ULK2 (Homo sapiens, UniProt Q8IYT8); assay: MRC Dundee kinase panel screen at 10 μM; type: biochemical
T3 sequence (Q8IYT8 1-1036): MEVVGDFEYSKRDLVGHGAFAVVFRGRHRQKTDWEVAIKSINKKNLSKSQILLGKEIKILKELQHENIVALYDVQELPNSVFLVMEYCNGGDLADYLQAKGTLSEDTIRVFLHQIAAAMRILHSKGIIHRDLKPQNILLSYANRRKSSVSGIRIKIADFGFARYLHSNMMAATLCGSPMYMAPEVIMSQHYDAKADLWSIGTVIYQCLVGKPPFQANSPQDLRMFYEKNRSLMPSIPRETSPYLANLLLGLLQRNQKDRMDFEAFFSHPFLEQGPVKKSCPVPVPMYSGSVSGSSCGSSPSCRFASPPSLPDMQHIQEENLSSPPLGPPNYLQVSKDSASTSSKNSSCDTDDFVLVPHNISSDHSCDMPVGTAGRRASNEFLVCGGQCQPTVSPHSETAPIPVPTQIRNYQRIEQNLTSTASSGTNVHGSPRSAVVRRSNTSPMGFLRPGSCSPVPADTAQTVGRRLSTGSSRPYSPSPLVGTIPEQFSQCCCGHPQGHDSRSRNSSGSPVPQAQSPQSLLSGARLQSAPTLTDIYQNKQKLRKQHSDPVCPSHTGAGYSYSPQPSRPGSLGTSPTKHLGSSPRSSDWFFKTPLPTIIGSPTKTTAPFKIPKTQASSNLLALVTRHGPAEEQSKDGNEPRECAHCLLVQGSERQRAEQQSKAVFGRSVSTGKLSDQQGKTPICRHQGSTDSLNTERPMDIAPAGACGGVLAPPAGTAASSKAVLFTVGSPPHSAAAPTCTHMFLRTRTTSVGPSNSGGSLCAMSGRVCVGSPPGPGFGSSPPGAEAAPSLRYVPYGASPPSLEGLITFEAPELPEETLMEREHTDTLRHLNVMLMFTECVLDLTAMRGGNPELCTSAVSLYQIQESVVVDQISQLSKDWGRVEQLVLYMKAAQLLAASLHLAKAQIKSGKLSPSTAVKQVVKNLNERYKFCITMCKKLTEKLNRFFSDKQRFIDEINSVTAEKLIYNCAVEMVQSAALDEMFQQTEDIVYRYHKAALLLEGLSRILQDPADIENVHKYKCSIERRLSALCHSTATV

TAK1 [2] = target: T2, TAK1; assay: Dose–response of top 10 kinase hits; type: biochemical; conditions: read-out: IC50 TAK1, n = 2
MLK1 = MLK1 (Homo sapiens, UniProt P80192); assay: Dose–response of top 10 kinase hits; type: biochemical; conditions: read-out: IC50 MLK1, n = 2
[3] = system: TNF expression in THP-1 human macrophages; assay: Cytokine profile in stimulated THP-1 human macrophages; type: cell-based; conditions: 10 μM; THP-1 macrophages stimulated with LPS and IFNγ; vs vehicle
[4] = Oral pharmacokinetics in Sprague-Dawley rats; type: in vivo
CIA mouse model = CIA mouse model of inflammatory arthritis; type: in vivo, DBA/1 mice
Method in brief: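 Type II collagen emulsified 1:1 with Freund's complete adjuvant; mice anaesthetised with isoflurane and given intradermal tail-base injections (400 μg collagen total) on days 0 and 21, then randomised by body weight on day 21.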

[5] = 50 mg/kg IP, all joints (paws and knees), vs vehicle

MLK1, sequence (P80192 whole entry): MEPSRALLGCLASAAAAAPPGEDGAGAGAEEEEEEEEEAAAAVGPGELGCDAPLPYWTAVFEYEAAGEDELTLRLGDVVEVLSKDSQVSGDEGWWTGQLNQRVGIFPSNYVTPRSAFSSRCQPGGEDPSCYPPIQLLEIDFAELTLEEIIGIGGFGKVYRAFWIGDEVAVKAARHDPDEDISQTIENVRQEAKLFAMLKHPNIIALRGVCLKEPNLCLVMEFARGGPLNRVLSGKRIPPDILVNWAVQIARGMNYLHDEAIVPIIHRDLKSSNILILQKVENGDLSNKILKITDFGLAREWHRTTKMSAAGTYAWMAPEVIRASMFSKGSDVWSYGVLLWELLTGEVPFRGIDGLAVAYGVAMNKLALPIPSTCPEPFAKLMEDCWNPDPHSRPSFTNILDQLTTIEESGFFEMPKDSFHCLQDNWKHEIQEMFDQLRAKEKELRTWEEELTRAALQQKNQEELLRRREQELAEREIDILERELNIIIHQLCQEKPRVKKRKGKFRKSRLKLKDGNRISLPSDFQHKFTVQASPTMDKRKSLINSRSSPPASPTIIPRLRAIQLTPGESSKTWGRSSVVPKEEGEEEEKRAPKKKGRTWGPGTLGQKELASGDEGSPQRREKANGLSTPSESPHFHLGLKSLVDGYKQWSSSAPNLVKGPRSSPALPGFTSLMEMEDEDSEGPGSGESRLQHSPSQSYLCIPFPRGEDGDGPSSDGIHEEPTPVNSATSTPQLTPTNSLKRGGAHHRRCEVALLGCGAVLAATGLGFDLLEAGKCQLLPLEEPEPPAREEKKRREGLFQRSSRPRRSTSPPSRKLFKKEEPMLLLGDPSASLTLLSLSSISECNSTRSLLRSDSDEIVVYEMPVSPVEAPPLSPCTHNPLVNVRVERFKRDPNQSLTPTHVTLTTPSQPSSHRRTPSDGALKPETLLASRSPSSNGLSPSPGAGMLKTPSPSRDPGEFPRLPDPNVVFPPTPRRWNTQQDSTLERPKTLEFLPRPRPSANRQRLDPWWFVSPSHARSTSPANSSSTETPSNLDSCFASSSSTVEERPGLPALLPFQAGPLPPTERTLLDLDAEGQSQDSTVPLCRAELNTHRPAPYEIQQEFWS
MAP4K5, sequence (Q9Y4K4 whole entry): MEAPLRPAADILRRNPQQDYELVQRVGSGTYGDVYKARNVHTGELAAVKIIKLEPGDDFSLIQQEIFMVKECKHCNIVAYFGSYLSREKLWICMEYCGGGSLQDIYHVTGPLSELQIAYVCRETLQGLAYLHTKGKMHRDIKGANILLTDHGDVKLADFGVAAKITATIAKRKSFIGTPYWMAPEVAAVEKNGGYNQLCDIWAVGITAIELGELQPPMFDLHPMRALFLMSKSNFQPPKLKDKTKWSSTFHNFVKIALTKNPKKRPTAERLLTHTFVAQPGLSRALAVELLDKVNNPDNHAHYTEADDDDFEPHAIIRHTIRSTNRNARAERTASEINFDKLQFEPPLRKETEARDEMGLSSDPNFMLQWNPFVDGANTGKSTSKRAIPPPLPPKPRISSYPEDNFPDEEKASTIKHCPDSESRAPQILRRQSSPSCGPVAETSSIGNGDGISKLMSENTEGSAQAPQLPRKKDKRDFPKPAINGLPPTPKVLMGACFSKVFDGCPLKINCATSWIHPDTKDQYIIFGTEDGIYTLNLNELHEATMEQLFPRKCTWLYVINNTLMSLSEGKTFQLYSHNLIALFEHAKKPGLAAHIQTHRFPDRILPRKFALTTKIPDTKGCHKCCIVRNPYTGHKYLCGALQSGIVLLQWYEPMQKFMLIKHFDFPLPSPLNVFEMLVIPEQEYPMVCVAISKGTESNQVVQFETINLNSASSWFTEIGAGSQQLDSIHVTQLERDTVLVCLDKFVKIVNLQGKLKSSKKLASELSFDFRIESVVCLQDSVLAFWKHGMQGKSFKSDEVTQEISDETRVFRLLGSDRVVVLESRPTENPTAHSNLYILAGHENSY
CK1γ2, sequence (P78368 whole entry): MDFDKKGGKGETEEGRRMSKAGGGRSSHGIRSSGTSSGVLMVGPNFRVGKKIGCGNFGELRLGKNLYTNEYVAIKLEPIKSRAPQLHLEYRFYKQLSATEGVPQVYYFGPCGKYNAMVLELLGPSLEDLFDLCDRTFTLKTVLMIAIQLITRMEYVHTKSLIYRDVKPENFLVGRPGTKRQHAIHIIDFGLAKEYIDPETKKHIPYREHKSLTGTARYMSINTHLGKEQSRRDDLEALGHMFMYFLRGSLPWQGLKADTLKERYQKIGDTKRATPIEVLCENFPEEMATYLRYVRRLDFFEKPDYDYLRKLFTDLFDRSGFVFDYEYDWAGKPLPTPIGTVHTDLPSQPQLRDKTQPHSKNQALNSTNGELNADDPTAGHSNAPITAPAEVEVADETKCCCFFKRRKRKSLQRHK

For `CCCn1c(NC(=O)c2cccc(C(N)=O)c2)nc2ccc(CN3CCCCC3)cc21` [HS-276], which “IRAK4 inhibition in dose–response experiments” value (IRAK4; Figure 2d) is on record?
Its value is “minimal IRAK4 inhibition”.

What about the Ratio (IRAK4; IRAK4 IC50 over TAK1 IC50) of the same compound?
The Ratio was 1000.

What about the IC50 (IRAK4; read-out: IRAK4 IC50) of the same compound?
The IC50 was 2500 nM.

And the “preference for TAK1 over IRAK4” value (IRAK4; selectivity)?
Its value is 1000 fold.

And the enzymatic activity (TAK1 [1])?
The enzymatic activity was < 15%.

And the enzymatic activity (MAP4K5)?
The enzymatic activity was < 15%.

What about the enzymatic activity (CK1γ2) of the same compound?
Its enzymatic activity is < 15%.

And the enzymatic activity (ULK2)?
Its enzymatic activity is < 15%.

What about the IC50 (TAK1 [2]) of the same compound?
Its IC50 is 8 nM.

And the IC50 (MLK1)?
Its IC50 is 5580 nM.

And the “reduction of TNF expression” value [3]?
The value was 11 fold.

What about the “time up to which μM serum levels are shown” value ([4]; post oral gavage, species not stated) of the same compound?
Its value is “up to 8 h”.

What about the “time up to which μM plasma concentration is shown” value ([4]; rat, 50 mg/kg oral gavage) of the same compound?
Its value is 8 to 12 h.

What about the peak urine concentration ([4]; rat, 50 mg/kg oral gavage, at 12 h) of the same compound?
The peak urine concentration was 100 µM.

And the AUC0-last ([4]; rat, PO, 50 mg/kg)?
The AUC0-last was 6462 ng·h/mL.

What about the Cmax ([4]; rat, PO, 50 mg/kg) of the same compound?
Its Cmax is 1890 ng/mL.

And the Tmax ([4]; rat, PO, 50 mg/kg)?
Its Tmax is 2 h.

And the half-life ([4]; rat, PO, 50 mg/kg)?
Its half-life is 5.46 h.

And the “reduction of arthritic clinical score” value (CIA mouse model; 10 mg/kg QD PO)?
Its value is 18%.

What about the “reduction of disease clinical score” value (CIA mouse model; 25 mg/kg IP) of the same compound?
Its value is 36%.

And the “reduction of arthritic clinical score” value (CIA mouse model; 30 mg/kg QD PO)?
Its value is 35%.

And the disease onset (CIA mouse model; 50 mg/kg IP)?
The disease onset was “significantly delayed disease onset”.

And the “reduction of mean clinical score” value (CIA mouse model; 50 mg/kg IP)?
The value was 85%.

And the “reduction of bone resorption score” value (CIA mouse model; [5])?
The value was 87%.

And the “reduction of cartilage damage score” value (CIA mouse model; [5])?
Its value is 76%.

And the “reduction of inflammation score” value (CIA mouse model; [5])?
Its value is 62%.

And the “reduction of pannus score” value (CIA mouse model; [5])?
The value was 86%.

And the “reduction of periosteal bone formation score” value (CIA mouse model; [5])?
The value was 93%.

What about the clinical arthritis scores (CIA mouse model; 50 mg/kg, days 26 through 36, vs disease control) of the same compound?
Its clinical arthritis scores is “significantly reduced”.

What about the “reduction of AUC of clinical arthritis scores” value (CIA mouse model; 50 mg/kg, vs disease control mice) of the same compound?
Its value is 85%.

What about the disease onset (CIA mouse model; 10 and 30 mg/kg QD PO and 25 mg/kg IP, vs vehicle) of the same compound?
The disease onset was “did not significantly delay disease onset”.

And the disease incidence (CIA mouse model; day 36, 50 mg/kg IP, vehicle 92%)?
Its disease incidence is 75%.
